From ChEMBL document CHEMBL1124575, “Water-soluble third generation antitumor platinum complexes, [2,2-bis (aminomethyl)-1,3-propanediol-N,N']-[1,1-cyclobutanedicarboxylato (2-)-O,O']platinum(II) and [1,1-cyclobutanedicarboxylato(2-)-O,O'] [tetrahydro-4H-pyran-4,4-dimethanamine-N,N']platinum(II)” (J Med Chem, 1989)
Calls of active or inactive are those of the source. The calls are words filed in the database; no cut-off is given here.

Columns and labels:
B16 [1] = assay: Antitumor activity against murine tumor cells B16 in C57BC mice administered 12.5 mg/Kg intraperitoneally on days 1-9 relative to tumor inoculation; format: functional; details: Mus musculus
Summary of the method: (§1)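 B16 melanoma in C57BC/6 mice, propagated per National Cancer Institute protocols. Drug given ip daily on days 1-9 after tumor inoculation, with observation for 60 days. Read-out is % increase in life span (ILS) over controls. ILS >25% counts as active. Treatment cutting ILS or body weight by >15% versus controls is rated toxic.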

MX1 [2] = assay: Percent tumor weight inhibition (TWI) in athymic mice at an optimal dose of 50 mg/kg in breast MX-1 cells; format: functional, organism-based; set-up: dose 50 mg/kg; details: Mus musculus
P388 [3] = assay: Antitumor activity against murine tumor cells, P388 in BDF1 mice administered 100 mg/kg intraperitoneally on days 1,5, and 9 relative to tumor inoculation; format: functional, organism-based; set-up: dose 100 mg/kg; details: Mus musculus, at 100 mg/kg
Summary of the method: (§2)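 L1210, cisplatin-resistant L1210 and P388 leukemias implanted in BDF1 mice and maintained per National Cancer Institute protocols. Drug given ip on days 1, 5 and 9 after inoculation, with 30-day observation. The end point is % ILS versus controls, with >25% needed for activity. Reduction of ILS or body weight by >15% is rated toxic.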

Colon 26 [4] = assay: Antitumor activity against murine tumor cells Colon 26 in BALB / C mice administered 50 mg/Kg intraperitoneally on days 1,5, and 9 relative to tumor inoculation; format: functional, cell-based; details: Mus musculus
Summary of the method: (§3)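 Colon 26 carcinoma grown in Balb/C mice following National Cancer Institute protocols. Intraperitoneal dosing on days 1, 5 and 9 after tumor inoculation, with survival followed for 30 days. Activity is scored as % ILS over control mice, and ILS >25% is required. Toxicity is a >15% drop in ILS or body weight versus controls.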

Mus musculus [5] = assay: Percent tumor weight inhibition (TWI) in athymic mice at an optimal dose of 50 mg/kg in […] cells; format: functional, organism-based; set-up: dose 50 mg/kg
L1210 [6] = assay: Antitumor activity against murine tumor cells L1210 in BDF1 mice administered 100 mg/kg intraperitoneally on days 1,5, and 9 relative to tumor inoculation; format: functional, organism-based; set-up: dose 100 mg/kg; details: Mus musculus, at 100 mg/kg; summary of the method: as §2
L1210 [7] = assay: Antitumor activity against murine tumor cells L1210 cisplatin resistant leukemia in BDF1 mice administered mg/Kg intraperitoneally on days 1,5, and 9 relative to tumor inoculation; Inactive; format: functional; details: Mus musculus; summary of the method: as §2
B16 [8] = assay: Antitumor activity against murine tumor cells B16 in C57BC mice administered 0.4 mg/kg intraperitoneally on days 1-9 relative to tumor inoculation; format: functional, organism-based; set-up: dose 0.4 mg/kg; details: Mus musculus, at 0.4 mg/kg; summary of the method: as §1
MX1 [9] = assay: Percent tumor weight inhibition (TWI) in athymic mice at an optimal dose of 3 mg/kg in breast MX-1 cells; format: functional, organism-based; set-up: dose 3 mg/kg; details: Mus musculus
Mus musculus [10] = assay: Percent tumor weight inhibition (TWI) in athymic mice at an optimal dose of 3 mg/kg in […] cells; format: functional, organism-based; set-up: dose 3 mg/kg
P388 [11] = assay: Antitumor activity against murine tumor cells, P388 in BDF1 mice administered 3 mg/kg intraperitoneally on days 1,5, and 9 relative to tumor inoculation; format: functional, organism-based; set-up: dose 3 mg/kg; details: Mus musculus, at 3 mg/kg; summary of the method: as §2
L1210 [12] = assay: Antitumor activity against murine tumor cells L1210 cisplatin resistant leukemia in BDF1 mice administered mg/Kg intraperitoneally on days 1,5, and 9 relative to tumor inoculation; In active; format: functional; details: Mus musculus; summary of the method: as §2
L1210 [13] = assay: Antitumor activity against murine tumor cells L1210 in BDF1 mice administered 6.2 mg/kg intraperitoneally on days 1,5, and 9 relative to tumor inoculation; format: functional, organism-based; set-up: dose 6.2 mg/kg; details: Mus musculus, at 6.2 mg/kg; summary of the method: as §2
Colon 26 [14] = assay: Antitumor activity against murine tumor cells Colon 26 in BALB / C mice administered 1 mg/Kg intraperitoneally on days 1,5, and 9 relative to tumor inoculation; format: functional; details: Mus musculus; summary of the method: as §3
[15] = Solubility in water; format: physicochemical; details: buffer
B16 [16] = assay: Antitumor activity against murine tumor cells B16 in C57BC mice administered 6 mg/kg intraperitoneally on days 1-9 relative to tumor inoculation; format: functional, organism-based; set-up: dose 6 mg/kg; details: Mus musculus, at 6 mg/kg; summary of the method: as §1
B16 [17] = assay: Antitumor activity against murine tumor cells B16 in C57BC mice administered 0.4 mg/Kg intraperitoneally on days 1-9 relative to tumor inoculation; format: functional; details: Mus musculus; summary of the method: as §1
Colon 26 [18] = assay: Antitumor activity against murine tumor cells Colon 26 in BALB / C mice administered 3.1 mg/Kg intraperitoneally on days 1,5, and 9 relative to tumor inoculation; format: functional; details: Mus musculus; summary of the method: as §3
L1210 [19] = assay: Antitumor activity against murine tumor cells L1210 in BDF1 mice administered 1.5 mg/kg intraperitoneally on days 1,5, and 9 relative to tumor inoculation; format: functional, organism-based; set-up: dose 1.5 mg/kg; details: Mus musculus, at 1.5 mg/kg; summary of the method: as §2
B16 [20] = assay: Antitumor activity against murine tumor cells B16 in C57BC mice administered 1.5 mg/Kg intraperitoneally on days 1-9 relative to tumor inoculation; format: functional; details: Mus musculus; summary of the method: as §1
M5076 = assay: Antitumor activity against murine tumor cells M5076 in BDF1 mice administered 3 mg/Kg intraperitoneally on days 1,5, and 9 relative to tumor inoculation; format: functional; details: Mus musculus
P388 [21] = assay: Antitumor activity against murine tumor cells, P388 in BDF1 mice administered 3.2 mg/Kg intraperitoneally on days 1,5, and 9 relative to tumor inoculation; format: functional; details: Mus musculus; summary of the method: as §2
B16 [22] = assay: Antitumor activity against murine tumor cells B16 in C57BC mice administered 0.2 mg/Kg intraperitoneally on days 1-9 relative to tumor inoculation; format: functional; details: Mus musculus; summary of the method: as §1
Colon 26 [23] = assay: Antitumor activity against murine tumor cells Colon 26 in BALB / C mice administered 0.8 mg/Kg intraperitoneally on days 1,5, and 9 relative to tumor inoculation; format: functional; details: Mus musculus; summary of the method: as §3
P388 [24] = assay: Antitumor activity against murine tumor cells, P388 in BDF1 mice administered 6.2 mg/Kg intraperitoneally on days 1,5, and 9 relative to tumor inoculation; format: functional; details: Mus musculus; summary of the method: as §2
L1210 [25] = assay: Antitumor activity against murine tumor cells L1210 in BDF1 mice administered 3.1 mg/kg intraperitoneally on days 1,5, and 9 relative to tumor inoculation; format: functional, organism-based; set-up: dose 3.1 mg/kg; details: Mus musculus, at 3.1 mg/kg; summary of the method: as §2

CARBOPLATIN
Increase (B16 [1]): 43%
TWI (MX1 [2]): 90%
Increase (P388 [3]): 144%
Increase (Colon 26 [4]): 85%
TWI (Mus musculus [5]): 200%
Increase (L1210 [6]): 35%
Increase (L1210 [7]): inactive

CISPLATIN
Increase (B16 [8]): 36%
TWI (MX1 [9]): 86%
TWI (Mus musculus [10]): 200%
Increase (P388 [11]): 140%
Increase (L1210 [12]): inactive
Increase (L1210 [13]): 96%
Increase (Colon 26 [14]): 47%

cis-Diamminedichloroplatinum (II) complex [listing 1 of 3 here]
S [15]: 0.3 mg/mL

cis-Diamminedichloroplatinum (II) complex [listing 2 of 3 here]
S [15]: 1 mg/mL

cis-Diamminedichloroplatinum (II) complex [listing 3 of 3 here]
Increase (B16 [16]): 53%
Increase (B16 [17]): 43%
Increase (Colon 26 [18]): 59%
Increase (L1210 [19]): 38%
Increase (B16 [20]): 36%
Increase (M5076): 128%
Increase (P388 [21]): 173%
Increase (B16 [22]): 43%
Increase (L1210 [13]): 50%
Increase (Colon 26 [23]): 39%
Increase (P388 [24]): 136%
Increase (L1210 [25]): 39%
